Assay outcomes from PubChem.
VIM-2 inh – inhibitors of Pseudomonas aeruginosa VIM-2 metallo-beta-lactamase; purified VIM-2, nitrocefin hydrolysis, epi-absorbance fluorescence; inhibition, % at 5.6 µM; hit rate 0.89% among 290,000; AID 1527;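 active = inhibition above the mean of all tested compounds plus 3 SD, cutoff set per screening run, cut at about 7.5% in these data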;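 also: red hydrolysis product quenches plate fluorescence so inhibitors raise well fluorescence; 0% = enzyme with DMSO and 100% = DMSO without enzyme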
IMP-1 inh-1 – inhibitors of Pseudomonas aeruginosa IMP-1 metallo-beta-lactamase. AID 1556. purified IMP-1, nitrocefin hydrolysis, epi-absorbance fluorescence. inhibition, % at 5.6 µM. hit rate 0.45% among 290,000;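 active = inhibition above the mean plus 3 SD of all compounds in the same screening run, cut at about 4.5% in these data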;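 also: 0% = IMP-1 with DMSO and 100% = DMSO wells lacking enzyme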
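System: purified IMP-1 / Input: IMP-1 dispensed at 0.2 nM / Medium: 50 mM HEPES pH 7.1, 50 µM ZnSO4, 0.05% Brij 35 / Timing: 15 min enzyme–compound preincubation, then 25 min nitrocefin reaction, 25 °C / Technique: plate fluorescence quenching by hydrolysis product, ex 480/em 530 nm / Repeats: singlicate testing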
Runt-CBFb FRET – inhibitors of human RUNX1 Runt domain binding to CBFb. Cerulean-Runt/Venus-CBFb FRET ratio 530/480, 1 h. inhibition, % at 20 µM. hit rate 0.46% among 220,000;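 active = inhibition over about 50% at 20 µM in the single-dose screen, limit read from the data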;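 also: 0% = DMSO wells and 100% = excess unlabeled CBFb competitor control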
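test system = Cerulean-tagged RUNX1 Runt domain (FRET donor) fusion protein | reagent = Venus-CBFb binding partner, 100 nM | incubation = protein complex preformed 1 h, compound exposure 1 h, room temperature, dark | detection = FRET fluorescence | read-out basis = loss of energy transfer signal | controls = 5 µM unlabeled CBFb as full-inhibition high control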
Runt-SMMHC FRET – Runt domain-CBFb-SMMHC interaction inhibition; Q01196+Q13951; Cerulean-Runt/Venus-CBFb-SMMHC FRET ratio 530/480, 1 h; inhibition, % at 20 µM; hit rate 0.74% among 220,000; AID 1434;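 active = mean inhibition across duplicate retests at 20 µM reaching about 50%, limit read from the data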;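 also: 0% = DMSO wells and 100% = wells with excess untagged CBFb-SMMHC; inhibitors lower the FRET ratio by blocking Runt binding to CBFb-SMMHC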
RanGTP-Imp inh – inhibitors of RanGTP-importin-beta interaction, primary screen, biochemical, FRET, CFP-Ran, YFP-importin-beta, homogeneous | cell-free CFP-Ran/YFP-importin-beta FRET ratio | inhibition, % (test concentration not listed) | hit rate 1.1% among 300,000 | AID 2216;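 active = more than half of the replicate wells show a fall in the fluorescence ratio signal beyond about 16%, limit read from the data, passing the limit was not always enough; inconclusive = exactly half of the replicate wells pass the set limit; inactive = fewer than half of replicates pass the limit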;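 also: 0% = DMSO wells and 100% = Ran loaded with GDP instead of GTP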
IMP-1 inh-2 – blocks IMP-1 metallo-beta-lactamase in VIM-2 selectivity screen | AID 1856 | 1,300 tested, under 10 active | shares compounds with VIM-2 inh | inhibition, % at 5.6 µM | purified IMP-1, nitrocefin hydrolysis, epi-absorbance fluorescence; call rule not given here;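 also: 0% = enzyme with vehicle and 100% = vehicle without enzyme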
VIM-2 FRET inh – counter-screen for VIM-2 inhibitors: epi-absorbance artifacts via FRET; hit rate 23% among 1,300; shares compounds with VIM-2 inh; inhibition, % at 5.6 µM; purified VIM-2, CCF2 FRET substrate hydrolysis;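 active = inhibition above the mean of all tested compounds plus 3 SD, cut at about 19% in these data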;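 also: 0% = VIM-2 plus DMSO and 100% = no enzyme wells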
TEM-1 inh – selectivity counter-screen for VIM-2 inhibitors: E. coli TEM-1 inhibitors; Purified TEM-1, nitrocefin hydrolysis, epi-absorbance fluorescence; shares compounds with VIM-2 inh; hit rate 3% among 1,300; inhibition, % at 5.6 µM;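 active = inhibition above that campaign's mean inhibition plus 3 SD, cut at about 0.46% in these data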;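 also: 0% = TEM-1 with DMSO and 100% = TEM-1 with 100 µM potassium clavulanate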
Target sequence (P62593 whole entry, looked up): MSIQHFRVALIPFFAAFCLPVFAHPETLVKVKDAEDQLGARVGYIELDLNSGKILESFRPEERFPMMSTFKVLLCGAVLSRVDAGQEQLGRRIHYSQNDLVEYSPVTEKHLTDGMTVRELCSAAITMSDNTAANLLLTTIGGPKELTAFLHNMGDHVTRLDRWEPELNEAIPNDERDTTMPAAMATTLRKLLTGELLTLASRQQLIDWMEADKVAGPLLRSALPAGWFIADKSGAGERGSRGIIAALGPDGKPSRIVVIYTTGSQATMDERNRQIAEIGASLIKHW
VIM-2 inh conf – confirmation of P. aeruginosa VIM-2 metallo-beta-lactamase inhibitors | shares compounds with VIM-2 inh | hit rate 96% among 1,300 | purified VIM-2, nitrocefin hydrolysis, epi-absorbance | inhibition, % at 5.6 µM;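 active = inhibition of the VIM-2 beta-lactamase enzyme above about 11% from the earlier first-round screen, limit read from the data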;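 also: 0% = VIM-2 with DMSO and 100% = buffer wells without enzyme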
* marks the source's active call; other numbers are inactive results; ? = inconclusive; nt = not tested or not shown. Compounds with a hit are over-represented: about 2.6% of the library has one in this group of screens.

SMILES | VIM-2 inh | IMP-1 inh-1 | Runt-CBFb FRET | Runt-SMMHC FRET | RanGTP-Imp inh | IMP-1 inh-2 | VIM-2 FRET inh | TEM-1 inh | VIM-2 inh conf
c1cncc(Nc2nc(-c3ccncc3)cs2)c1 | 16* | -1 | -3 | 0 | -5 | -2 | -4 | -5 | 38*
Cc1nn2c(N3CCN(C)CC3)c3c(nc2c1-c1ccccc1)CCCC3 | 26* | 1 | -1 | -2 | 2 | -2 | -4 | -5 | 55*
CCCCN(CC)CCCNC(=O)C1CCN(c2ncnc3c2sc2cccc(F)c23)CC1 | 30* | 1 | 0 | -1 | 2 | 0 | 4 | -6 | 38*
NS(=O)(=O)c1ccc(CNC(=S)NCc2ccc(F)cc2)cc1 | -4 | -3 | nt | nt | -1 | nt | nt | nt | nt
COCCCn1c(C(=O)NCCC2=CCCCC2)cc2c(=O)n3ccccc3nc21 | 0 | -3 | nt | nt | 2 | nt | nt | nt | nt
O=C1c2cccc3cccc(c23)C(=O)N1CCN1CCN(C(=S)Nc2ccc(Cl)cc2)CC1 | 4 | 0 | -1 | -4 | 3 | nt | nt | nt | nt
CN1CCN(c2ccc(NC(=O)c3ccc(-c4ccc(Br)cc4)o3)cc2)CC1 | 24* | -1 | 3 | 0 | 1 | -2 | -3 | -8 | 34*
CCOC(=O)c1sc(NC(=O)CCN2CCN(CC)CC2)c(C(=O)OCC)c1C | 14* | 0 | -2 | 1 | 3 | -4 | 0 | -5 | 27*
CC(C)(C)C(=O)NC(=S)NNC(=O)c1sc2ccccc2c1Cl | -2 | -4 | 0 | 3 | 1 | nt | nt | nt | nt
CCN1CCN(C(=O)CN2C(=O)c3ccccc3S2(=O)=O)CC1 | nt | nt | nt | nt | 5 | nt | nt | nt | nt
CCCc1cc(NCCCn2ccnc2)n2nc(C)c(-c3ccccc3)c2n1 | 26* | -3 | -7 | 1 | -3 | -3 | -30 | -5 | 47*
Cc1ccc(O)c(C(=O)c2cc(C#N)c(=O)n(CC3CCCO3)c2)c1 (stereo not given) | -1 | -3 | 17 | -10 | 7 | nt | nt | nt | nt
COc1ccccc1C(=O)N/C(=C\c1cn(C)c2ccccc12)C(=O)NCCCN1CCOCC1 | 1 | 2 | nt | nt | ? | nt | nt | nt | nt
O=C1C(=O)N(CCCn2ccnc2)C(c2ccccn2)/C1=C(/O)c1ccccc1 (stereo not given) | nt | nt | 1 | -3 | nt | nt | nt | nt | nt
Oc1c(Br)cc(/C=N/n2c(-c3ccccc3)n[nH]c2=S)c(O)c1Br | 34* | -5 | nt | nt | 2 | -3 | 58* | -8 | 43*
COc1cc2c(cc1OC)C(C)N(C(=O)c1nccnc1C(=O)O)CC2 (stereo not given) | 20* | -2 | 1 | 2 | 8 | -3 | 43* | -6 | 33*
CC1(C)CC(=O)C(/C=N/c2ccccn2)=C(O)C1 | -5 | -1 | -1 | -1 | 5 | nt | nt | nt | nt
Cc1cc2occ(CC(=O)N(C)CC(=O)Nc3ccccc3Cl)c2cc1C | nt | nt | nt | nt | 8 | nt | nt | nt | nt
CCC(CC)N1CCN(C(=O)c2cc(OC)c(OC)c(OC)c2)CC1 | -1 | 0 | nt | nt | 4 | nt | nt | nt | nt
Cc1cc(C)cc(Nc2c3c(nc4ncnn24)CCC3)c1 | 32* | -3 | 2 | -2 | -1 | -2 | 0 | -6 | 48*
CCOC(=O)N1CCC(NC(=O)c2cc3c(-c4ccccc4F)nn(C)c3s2)CC1 | -1 | -2 | 1 | 0 | 6 | nt | nt | nt | nt
Cc1cccn2c(=O)c3cc(C(=O)N4CCCC(C)C4)sc3nc12 (stereo not given) | 15* | -4 | nt | nt | 0 | -3 | -2 | -7 | 21*
CC(COc1cccc2ccccc12)CN1CCN(C)CC1 (stereo not given) | 22* | -2 | -1 | 2 | 1 | -2 | 2 | -6 | 48*
Cc1oc2c(C)c3oc(=O)c(CCC(=O)NCCN4CCOCC4)c(C)c3cc2c1C | 5 | -1 | nt | nt | -10 | nt | nt | nt | nt
CC(=O)Nc1ccccc1-c1nc2ccc(C(=O)N3CCN(c4cccc(C)c4)C(C)C3)cc2[nH]c1=O (stereo not given) | -2 | -4 | 1 | 1 | 1 | nt | nt | nt | nt
SMILES | VIM-2 inh | IMP-1 inh-1 | Runt-CBFb FRET | Runt-SMMHC FRET | RanGTP-Imp inh | IMP-1 inh-2 | VIM-2 FRET inh | TEM-1 inh | VIM-2 inh conf
COc1ccc(N2CCc3c(C)nc4c(OC)cc(OC)cc4c32)cc1 | 15* | -2 | 0 | -4 | 1 | -5 | -23 | -6 | 22*
COc1ccc(N2CCc3c(C)nc4c(OC)cc(OC)cc4c32)c(OC)c1 | -3 | -4 | -1 | -2 | -3 | nt | nt | nt | nt
C=C(C)CNC(=S)N/N=C(\C)c1ccc(-n2ccnc2)cc1 | 79* | -5 | 2 | 0 | 9 | -3 | -8 | -9 | 88*
CCOc1ccccc1C(=O)Nc1ccc(S(=O)(=O)N2CCN(C)CC2)cc1 | 18* | -3 | nt | nt | 0 | -1 | 5 | -6 | 31*
Cc1ccccc1C(=O)NC(=S)Nc1ccccc1N1CCCC1 | 15* | -4 | 4 | 2 | ? | -3 | 9 | -8 | 5
CCCCNC(=O)OCC(CC)NC(=O)OC(C)C (stereo not given) | -1 | -3 | -2 | 1 | -1 | nt | nt | nt | nt
O=C1C(Br)=Cc2cccc3cccc1c23 | 15* | 0 | -174 | -24 | -50 | -2 | 1 | -6 | 20*
CCOc1ccc(-c2nnc(-c3ccncc3)o2)cc1 | 1 | -1 | -3 | -3 | 6 | nt | nt | nt | nt
Cn1cc(-c2ccccc2C(=O)O)c(=O)c2cc(Cl)ccc21 | 13* | 0 | nt | nt | 3 | -2 | 27* | 0 | 18*
Cn1c(N)c(C#N)c2c(c1=S)CSC(C)(C)C2 | 0 | 0 | -6 | -27 | -1 | nt | nt | nt | nt
CCc1ccc(CNC(=O)CCCn2c(=O)c3cccn3c3cccnc32)cc1 | -1 | -4 | nt | nt | 1 | nt | nt | nt | nt
CC(NC(=O)c1ccc(OC2CCN(Cc3ccccn3)CC2)cc1)c1nccs1 (stereo not given) | -2 | -5 | nt | nt | 0 | nt | nt | nt | nt
Cc1ccsc1-c1n[nH]c(=S)n1CC(C)C | 18* | -2 | 14 | 22 | 0 | -3 | 40* | -7 | 28*
COc1cnc(-c2ccccn2)nc1Oc1c(C)cccc1C | 3 | -3 | 0 | 4 | 0 | nt | nt | nt | nt
COc1ccc2c(C)cc3n[nH]c(=S)n3c2c1 | 13* | -2 | 6 | 19 | 13 | -3 | 21* | -7 | 19*
O=C(c1ccc(Br)o1)N1CCN(c2ccc3nnc(-c4ccccc4)n3n2)CC1 | 16* | -2 | 1 | 1 | ? | -3 | -2 | -2 | 24*
CCCn1c2ccccc2c2nnc(SCCN3CCOCC3)nc21 | 6 | -3 | nt | nt | -1 | nt | nt | nt | nt
